Only a sample is shown.
Apaf1 activ = activators of human Apaf-1 apoptosome | Apaf-1 apoptosome caspase-3 activation, DEVD-Rh110 fluorescence; stronger effect = lower value | activity change, negative = activation, % at 20 µM | actives 0.31% (n = 330,000) | AID 489031;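 active = activity change at or below -40% at 20 µM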
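Schedule: 30 min preincubation, 50 min reaction, room temperature / System: biochemical Apaf-1 apoptosome reconstitution / Medium: 20 mM HEPES pH 7.5 with CHAPS, BSA / Evaluation: Caspase-3 cleavage activity downstream of Apaf-1 activation / Detection: Caspase-3-released Rh110 fluorescence, 540 nm emission, 480 nm excitation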
Rh110 interf act = Rh110 signal interference in Apaf-1 activator counter-screen; Rh110 fluorescence interference, quenched caspase reaction, Ex480/Em540; AID 504616; 980 tested, under 10 active; shares compounds with Apaf1 activ; fluorescence interference (activity change), % at 20 µM, hits read low;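 active = mean activity change at or below -40% when tested at 20 µM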
Apaf-1 act conf2 = Apaf-1 (human) activation, single-dose confirmed. actives 5% (n = 980). activity change, negative = activation, % at 20 µM. reconstituted apoptosome caspase-3 activity, DEVD-Rh110 fluorescence; stronger effect = lower value. shares compounds with Apaf1 activ;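 active = mean activity change at or below -40%, meaning activation of 40% or more, at 20 µM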
Fluor interf act = counter-screen for Apaf-1 activators: fluorescence interference, dose response; fluorescence interference counterscreen, Apaf-1 activator assay; EC50, µM; 55 tested, under 10 active; shares compounds with Apaf1 activ; AID 588592; call rule not given here
Numbers without * were called inactive; nt = no result shown.

SMILES	Apaf1 activ	Rh110 interf act	Apaf-1 act conf2	others
CCOC(CNc1ncnc2c1cnn2C)OCC	-142.7*	-0.4	6.2
CC(=O)N(C1=C(N)C(=O)c2ccccc2C1=O)c1ccccc1	67.4	nt	nt
O=C(Nc1ccc(Oc2ccccc2)cc1)C1CCN(c2c3c(nc4ncnn24)CCC3)CC1	41.0	nt	nt
CCCCc1c(C)nn(-c2nnc3c4ccccc4n(CC)c3n2)c1C	46.8	nt	nt
C#CCOCCOCCOCCNc1nc(N2CCN(C(=O)CCCCCCCCCCNC(=O)[C@H](CO)n3cc(CCCSC)nn3)CC2)nc(N2CCN(C(=O)CCCCCCCCCCNC(=O)[C@H](CCCN=C(N)N)n3cc(C[C@@H](C)CC)nn3)CC2)n1	45.1	nt	nt
S=c1nc[nH]c2nc[nH]c12	2.3	nt	nt
CC1CC(C)(C)CC2(C1)NC(=O)N(CC(=O)Nc1ccc3[nH]c(=O)[nH]c3c1)C2=O (stereo not drawn)	44.3	nt	nt
Cc1ccc(S(=O)(=O)/N=C2\C=C(Nc3ccc(O)cc3)C(=O)c3ccccc32)cc1	95.5	nt	nt
COc1ccc(C2=NCN(c3ccc(C)cc3)C(=S)N2)cc1	-555.3*	9.3	17.4
COc1cc(-c2c(C#N)c(=O)[nH]c3c2c(C)nn3-c2ccccc2)ccc1O	42.1	nt	nt
N#Cc1nc(-c2ccc(OCc3ccc(Cl)cc3)cc2)oc1N1CCC(C(N)=O)CC1	-82.1*	2.0	-96.4*	Fluor interf act=>100
Cc1ccc(C2(C)NC(=O)N(CC(=O)Nc3ccc4[nH]c(=O)[nH]c4c3)C2=O)cc1 (stereo not drawn)	-58.2*	11.7	-4.7
CC[C@@H](C)[C@H](CNC)NC[C@@H](Cc1cccc2ccccc12)NCCc1cccc(C(F)(F)F)c1	70.3	nt	nt
